Data set [1] can be described thus: Octanol:water partition coefficient is evaluated. Format: physicochemical.
The subject of data set [2] is Mus musculus. The data set is described as follows: BPI index was determined at 5 min after subcutaneous administration. Format: functional. The method, boiled down: (§1)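 Balb-c mice (20 ± 2 g) received a single sc injection of the ¹⁴C-labeled ester in 0.5 mL of 25% propylene glycol in water. Brain and liver were removed at 5 min, weighed and homogenized in urea/SDS/EDTA phosphate protein solvent (pH 7.6). Aliquots were counted for ¹⁴C by liquid scintillation. BPI = brain amount per g as % of liver amount per g. Mean ± SEM, n = 3.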

For data set [3], the system named is Mus musculus. The data set is described as follows: Percent amount of compound was determined in liver per gram of tissue after 5 min of administration at a dose of 3-39 mg/Kg; range is 4.2-165. Format: functional, organism-based.
The test system of data set [4] is Mus musculus. The data set is described as follows: Ability to penetrate the blood-brain barrier of mice was evaluated by measuring the brain penetration index (BPI) at dose 3-39 mg/Kg, administered subcutaneously; range is 0.04-1.81. Format: functional, organism-based.
In data set [5] the test system is Mus musculus. The experiment in a line: BPI index was determined at 5 min after subcutaneous administration to mice. Format: functional. The method, boiled down:
as §1

The test system of data set [6] is Mus musculus. The experiment in a line: Ability to penetrate the blood-brain barrier of mice was evaluated by measuring the brain penetration index (BPI) at dose 67 mg/Kg, administered subcutaneously. Format: functional, organism-based. The method, boiled down: as §1
In data set [7] the test system is Mus musculus. The experiment in a line: Percent amount of compound was determined in liver per gram of tissue after 5 min of administration at a dose of 67 mg/kg. Details: dose 67 mg/kg. Format: functional, organism-based. The gist of the method:
as §1

Data set [8] relates to Mus musculus. The data set is described as follows: Compound was evaluated for the effect on the uptake in mouse brain, at dose 78 mg/Kg (ip) after a time period of 15 min. Format: functional, organism-based. The gist of the method: (§2)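 Mice received a single systemic dose (ip or sc) of ¹⁴C-labeled compound in 0.5 mL of 0.14 N saline or 25% propylene glycol/water, depending on the compound. Brain was taken at the stated time and homogenized in 8 mL of 1% SDS/6 M urea/EDTA in 0.03 M phosphate (pH 7.4). Aliquots were counted by liquid scintillation and expressed as nmol/g brain.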

Data set [9] relates to Mus musculus. The experiment in a line: Compound was evaluated for the effect on the uptake in mouse brain, at dose 78 mg/Kg (ip) after a time period of 30 min. Format: functional, organism-based. The method, boiled down: as §2
Data set [10] relates to Mus musculus. The experiment in a line: Compound was evaluated for the effect on the uptake in mouse brain, at dose 78 mg/kg (ip) after a time period of 5 min. Format: functional, organism-based. Details: dose 78 mg/kg. The method, boiled down: as §2

In data set [1], `NCCCC(=O)O` [GAMMA-AMINOBUTYRIC ACID] showed a K of 0.004. In [2], the BPI is recorded as 0.96. The Uptake worked out at 4.2 nM/g in [3] and 0.04 nM/g in data set [4].

For the compound `NCCCC(=O)OCC(O)CO.O=C(O)C(F)(F)F` (stereo unspecified), the K in [1] is 0.01. In [5], this compound yielded a BPI of 3. Besides, the Uptake is 4.8 nM/g in data set [6]; 157 nM/g in [7]; 14 nM/g in [8]; 16.4 nM/g in data set [9]; 4.8 nM/g in data set [10].

These data come from ChEMBL document CHEMBL1123057, “gamma-Aminobutyric acid esters. 2. Synthesis, brain uptake, and pharmacological properties of lipid esters of gamma-aminobutyric acid” (J Med Chem, 1985).
